The results in this text go back to ChEMBL document CHEMBL1145803, “Characterization of a series of 3-amino-2-phenylpropene derivatives as novel bovine chromaffin vesicular monoamine transporter inhibitors” (J Med Chem, 2003).

The target of assay [1] is Synaptic vesicular amine transporter (Bos taurus, UniProt Q27963). Nature of the assay: Inhibitory constant for dopamine uptake into resealed bovine chromaffin granule ghosts through the vesicular monoamine transporter. In short, it runs like this: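 Resealed bovine chromaffin granule ghosts (20 mM Tris phosphate, 100 mM KCl, 150 mM sucrose, 10 mM fumarate, 100 µg/mL catalase, no ascorbate, pH 7.0; Ficoll/sucrose purified) preincubated 10 min at 30 °C in 0.3 M sucrose, 10 mM HEPES, 5 mM Mg-ATP, 5 mM MgSO4, catalase. Inhibitor (0 or 200 µM) added 2 min, then DA at six concentrations. Pellet catecholamines by HPLC-EC; Ki from competitive inhibition fit.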
Sequence of Synaptic vesicular amine transporter (Q27963 whole entry): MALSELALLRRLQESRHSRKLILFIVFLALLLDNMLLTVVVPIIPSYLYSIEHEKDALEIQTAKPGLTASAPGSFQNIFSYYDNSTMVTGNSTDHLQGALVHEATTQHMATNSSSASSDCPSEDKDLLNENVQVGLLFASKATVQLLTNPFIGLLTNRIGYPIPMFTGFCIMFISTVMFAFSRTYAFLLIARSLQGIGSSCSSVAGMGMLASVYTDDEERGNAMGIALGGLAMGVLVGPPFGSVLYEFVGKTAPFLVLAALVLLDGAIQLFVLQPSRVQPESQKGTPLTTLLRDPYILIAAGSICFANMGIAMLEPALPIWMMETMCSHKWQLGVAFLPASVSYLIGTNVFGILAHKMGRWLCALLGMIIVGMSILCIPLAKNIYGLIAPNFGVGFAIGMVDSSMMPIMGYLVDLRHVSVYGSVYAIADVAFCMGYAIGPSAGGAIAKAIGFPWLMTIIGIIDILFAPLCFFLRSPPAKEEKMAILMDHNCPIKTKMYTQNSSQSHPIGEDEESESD

Assay [2] has as its target Synaptic vesicular amine transporter (Bos taurus) (UniProt Q27963). Nature of the assay: Km DA/Ki ratio was determined by different ghost preparations. The method in brief: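 Ratio of Km for dopamine to Ki, each measured on the same ghost preparation in the dopamine uptake competitive-inhibition kinetics; used to normalize Km variation between ghost preparations.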

SMILES strings stand for the structures.

Sequence of Synaptic vesicular amine transporter (Bos taurus) (Q27963 whole entry): as above

In the case of `C=C(CN)c1ccc(C)cc1`, the Ki – broadly, a measure of affinity in units of concentration, obtained from inhibition or displacement – in assay [1] was 55.9 µM. In addition, the Ratio in assay [2] stood at 0.59.

With `C=C(CN)c1ccc(I)cc1`, in assay [1], the affinity, expressed as Ki, was 12.9 µM. Moreover, the Ratio in assay [2] amounted to 2.96.

In assay [1], `C=C(c1ccc(O)cc1)C(C)N(CC)CC` (configuration not stated) displayed a Ki of 207 µM. Besides, the Ratio in assay [2] was determined as 0.15.

`C=C(c1ccccc1)C(C)N` (configuration not stated) gave a Ki in assay [1] of 78.4 µM. Moreover, the Ratio in assay [2] stood at 0.41.

For `C=C(CN)c1ccc(Br)cc1`, in assay [1], the affinity corresponds to a Ki of 17.7 µM. Further, the Ratio in assay [2] came to 1.79.

For the molecule `C=C(CN)c1ccc(F)cc1`, the affinity in assay [1], expressed as Ki, was 42.3 µM. The Ratio in assay [2] turned out to be 0.8.

For `NC/C(=C\Br)c1ccc(O)cc1`, the affinity in assay [1] corresponds to a Ki of 50 µM. In addition, in assay [2], the Ratio was found to be 0.46.

The molecule `C=C(CNC)c1ccc(O)cc1` registered a Ki in assay [1] of 93.7 µM. In addition, in assay [2], the Ratio worked out at 0.39.

With `C=C(CN)c1cccc(O)c1`, the Ki in assay [1] came to 16.7 µM. Further, the Ratio in assay [2] came to 1.4.

As for `C=C(CN)c1cccc(OC)c1`, the affinity in assay [1], expressed as Ki, was 30.2 µM. Moreover, the Ratio in assay [2] worked out at 0.76.

On to `C=C(CN)c1ccc(O)cc1`, for which the Ki in assay [1] was determined as 15.5 µM. Moreover, the Ratio in assay [2] was determined as 1.52.

`C=C(CN(CC)CC)c1ccc(O)cc1` registered a Ki in assay [1] of 202 µM. Besides, the Ratio in assay [2] came to 0.15.

Turning to `C=C(CN)c1ccc(Cl)cc1`, the Ki in assay [1] came to 18 µM. For the same molecule, the Ratio in assay [2] came to 1.76.

Molecule `C=C(C[n+]1ccccc1)c1ccccc1` showed a Ki in assay [1] of 241 µM. The Ratio in assay [2] was determined as 0.12.

With `C=C(CN)c1ccc(OC)cc1`, the Ki in assay [1] amounted to 102 µM. For the same molecule, the Ratio in assay [2] came to 0.33.

In assay [1], `C=C(CN)c1ccccc1` gave a Ki of 40.3 µM. The Ratio in assay [2] is 0.57.
